Laboratory results as given in ChEMBL document CHEMBL1146380, “Synthesis, antimicrobial activity, and QSAR studies of furan-3-carboxamides” (2007).
In brackets after ≈: the same amount, converted by molar mass. Activity calls are given as the source filed them. The calls are words filed in the database; no cut-off is given here.

Legend:
[1] = test system: Candida albicans; experiment: Antimicrobial activity against Candida albicans ATCC 44373 by broth microdilution method; format: functional
Outline: (§1)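 Yeasts grown on potato dextrose agar. Inoculum was standardized by McFarland turbidity as for bacteria, into RPMI 1640 broth (M27-A2). DMSO-dissolved compound was tested in twofold dilutions from 320 to 1.25 at 35 °C for 24 h, in duplicate. MIC was the lowest concentration completely inhibiting visible growth. Fungicidal concentration was read by subculturing 20 µL from clear wells on Sabouraud dextrose agar at 35 °C.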

[2] = test system: Candida dubliniensis; experiment: Antimicrobial activity against Candida dubliniensis CBS 7987 by broth microdilution method; format: functional; outline: as §1
[3] = test system: Nakaseomyces glabratus; experiment: Antimicrobial activity against Candida glabrata […] by broth microdilution method; format: functional; outline: as §1
[4] = test system: Cryptococcus deneoformans; experiment: Antimicrobial activity against Cryptococcus neoformans var.neoformans serotype D ATCC 28952 by broth microdilution method; format: functional
Outline: (§2)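 Organism grown on potato dextrose agar, with turbidity-standardized inoculum in RPMI 1640 broth (M27-A2). DMSO-dissolved compound was tested in twofold dilutions from 320 to 1.25 at 35 °C, incubated up to 72 h, in duplicate. MIC was the lowest concentration with no visible growth. Cidal concentration was read by subculturing 20 µL from clear wells on Sabouraud dextrose agar, incubated for the same period.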

[5] = test system: Saccharomyces cerevisiae; experiment: Antimicrobial activity against Saccharomyces cerevisiae ATCC 2601 by broth microdilution method; format: functional; outline: as §2
[6] = test system: Staphylococcus aureus; experiment: Antimicrobial activity against Staphylococcus aureus ATCC 25923 by broth microdilution method; format: functional; settings: for MBC: read-out: MFC
Outline: (§3)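 Bacteria grown overnight on Mueller–Hinton agar. Colonies were suspended in saline to McFarland turbidity (about 10^8 cfu/mL), diluted 1:100 in saline, then 1:20 in Mueller–Hinton broth, giving 5 · 10^4 cfu/mL per well. DMSO-dissolved compound was tested in twofold dilutions from 320 to 1.25 at 35 °C for 24 h. MIC was the lowest concentration with no visible turbidity (M7-A4). Bactericidal concentration was read by subculturing clear wells on Mueller–Hinton agar.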

[7] = test system: Klebsiella pneumoniae; experiment: Antimicrobial activity against Klebsiella pneumoniae ATCC 1003 by broth microdilution method; format: functional; outline: as §3
[8] = test system: Escherichia coli; experiment: Antimicrobial activity against Escherichia coli ATCC 25922 by broth microdilution method; format: functional; outline: as §3
[9] = Antimicrobial activity against Salmonella setubal ATCC 19196 by broth microdilution method; format: functional, Salmonella enterica subsp. enterica serovar Setubal; settings: Salmonella enterica; outline: as §3
[10] = test system: Prototheca zopfii; experiment: Antimicrobial activity against Prototheca zopfii by broth microdilution method; format: functional; outline: as §2
[11] = test system: Pseudomonas aeruginosa; experiment: Antimicrobial activity against Pseudomonas aeruginosa ATCC 27853 by broth microdilution method; format: functional; outline: as §3
[12] = test system: Rhizopus arrhizus; experiment: Antimicrobial activity against Rhizopus oryzae isolate by broth microdilution method; format: functional
[13] = test system: Sporothrix schenckii; experiment: Antimicrobial activity against Sporothrix schenckii ATCC 1146 by broth microdilution method; format: functional
[14] = test system: Fusarium solani; experiment: Antimicrobial activity against Fusarium solani isolate by broth microdilution method; format: functional
[15] = test system: Aspergillus fumigatus; experiment: Antimicrobial activity against Aspergillus fumigatus isolate by broth microdilution method; format: functional
[16] = test system: Aspergillus flavus; experiment: Antimicrobial activity against Aspergillus flavus isolate by broth microdilution method; format: functional
[17] = test system: Aspergillus niger; experiment: Antimicrobial activity against Aspergillus niger isolate by broth microdilution method; format: functional
[18] = test system: Aspergillus terreus; experiment: Antimicrobial activity against Aspergillus terreus isolate by broth microdilution method; format: functional
[19] = test system: Scedosporium boydii; experiment: Antimicrobial activity against Pseudallescheria boydii isolate by broth microdilution method; format: functional

SMILES | MFC [1] | MIC [1] | MFC [2] | MIC [2] | MFC [3] | MIC [3] | MFC [4] | MIC [4] | MIC [5] | MIC [6] | MIC [7] | MIC [8] | MIC [9] | MIC [10] | MIC [11] | MIC [12] | MIC [13] | MIC [14] | MIC [15] | MIC [17] | other results
O=C(Nn1cnnc1)c1ccoc1 | 40 µg/mL (≈ 225 µM) | 40 µg/mL (≈ 225 µM) | 40 µg/mL (≈ 225 µM) | 40 µg/mL (≈ 225 µM) | 80 µg/mL (≈ 449 µM) | 40 µg/mL (≈ 225 µM) | 40 µg/mL (≈ 225 µM) | 10 µg/mL (≈ 56.1 µM) | 80 µg/mL (≈ 449 µM) | 320 µg/mL (≈ 1800 µM) | 320 µg/mL (≈ 1800 µM) | 160 µg/mL (≈ 898 µM) | 160 µg/mL (≈ 898 µM) | 80 µg/mL (≈ 449 µM) | 40 µg/mL (≈ 225 µM) | 320 µg/mL (≈ 1800 µM) | 320 µg/mL (≈ 1800 µM) | 320 µg/mL (≈ 1800 µM) | 320 µg/mL (≈ 1800 µM) | 320 µg/mL (≈ 1800 µM) | MFC [5]: 160 µg/mL (≈ 898 µM); MBC [6]: 320 µg/mL (≈ 1800 µM); Activity [7]: inactive; MBC [8]: 320 µg/mL (≈ 1800 µM); MBC [9]: 320 µg/mL (≈ 1800 µM); MFC [10]: 320 µg/mL (≈ 1800 µM); MBC [11]: 160 µg/mL (≈ 898 µM); Activity [12]: inactive; Activity [13]: inactive; Activity [14]: inactive; MFC [15]: 320 µg/mL (≈ 1800 µM); Activity [16]: inactive; MFC [18]: 320 µg/mL (≈ 1800 µM); MIC [18]: 320 µg/mL (≈ 1800 µM); Activity [19]: inactive
C[C@@H](O)[C@H]1C(=O)N2C(C(=O)O)=C(SCCNC=N)C[C@H]12 [IMIPENEM ANHYDROUS] | – | – | – | – | – | – | – | – | – | 0.06 µg/mL (≈ 0.2 µM) | < 4 µg/mL | 0.06 µg/mL (≈ 0.2 µM) | < 4 µg/mL | – | 2 µg/mL (≈ 6.68 µM) | – | – | – | – | – | –
C[C@@H]1[C@H](O)[C@@H](C)/C=C/C=C/C=C/C=C/C=C/C=C/C=C/[C@H](O[C@@H]2O[C@H](C)[C@@H](O)[C@H](N)[C@@H]2O)C[C@@H]2O[C@](O)(C[C@@H](O)C[C@@H](O)[C@H](O)CC[C@@H](O)C[C@@H](O)CC(=O)O[C@H]1C)C[C@H](O)[C@H]2C(=O)O [AMPHOTERICIN B] | – | – | – | – | – | – | – | – | – | – | – | – | – | 0.5 µg/mL (≈ 0.541 µM) | – | 1 µg/mL (≈ 1.08 µM) | 0.5 µg/mL (≈ 0.541 µM) | 1 µg/mL (≈ 1.08 µM) | 1 µg/mL (≈ 1.08 µM) | 1 µg/mL (≈ 1.08 µM) | MIC [16]: 1 µg/mL (≈ 1.08 µM); MIC [18]: 2 µg/mL (≈ 2.16 µM); MIC [19]: 4 µg/mL (≈ 4.33 µM)
OC(Cn1cncn1)(Cn1cncn1)c1ccc(F)cc1F [FLUCONAZOLE] | – | 4 µg/mL (≈ 13.1 µM) | – | 2 µg/mL (≈ 6.53 µM) | – | 8 µg/mL (≈ 26.1 µM) | – | 2 µg/mL (≈ 6.53 µM) | 1 µg/mL (≈ 3.27 µM) | – | – | – | – | – | – | – | – | – | – | – | –
CN(C)c1ccc(CNC(=O)c2ccoc2)cc1 | 160 µg/mL (≈ 655 µM) | 80 µg/mL (≈ 327 µM) | 160 µg/mL (≈ 655 µM) | 80 µg/mL (≈ 327 µM) | 160 µg/mL (≈ 655 µM) | 80 µg/mL (≈ 327 µM) | 320 µg/mL (≈ 1310 µM) | 160 µg/mL (≈ 655 µM) | 160 µg/mL (≈ 655 µM) | 80 µg/mL (≈ 327 µM) | 160 µg/mL (≈ 655 µM) | 160 µg/mL (≈ 655 µM) | 320 µg/mL (≈ 1310 µM) | 320 µg/mL (≈ 1310 µM) | 160 µg/mL (≈ 655 µM) | 320 µg/mL (≈ 1310 µM) | 320 µg/mL (≈ 1310 µM) | inactive | 320 µg/mL (≈ 1310 µM) | 320 µg/mL (≈ 1310 µM) | Activity [5]: inactive; MBC [6]: 80 µg/mL (≈ 327 µM); MBC ([7]; read-out: MFC): 160 µg/mL (≈ 655 µM); Activity [8]: inactive; MBC [9]: 320 µg/mL (≈ 1310 µM); Activity [10]: inactive; MBC [11]: 160 µg/mL (≈ 655 µM); Activity [12]: inactive; Activity [13]: inactive; Activity [15]: inactive; Activity [16]: inactive; MIC [16]: 320 µg/mL (≈ 1310 µM); Activity [17]: inactive; Activity [18]: inactive; MFC [19]: 320 µg/mL (≈ 1310 µM); MIC [19]: 40 µg/mL (≈ 164 µM)
